Test results from PMC3567311 (ACS chemical biology, 2012).
Read-outs that look alike come from different tables or passages of the source.

Columns and labels:
Kvβ2 [1] = target: T1, Kvβ2 (Rattus norvegicus, UniProt P62483, W272A); assay: scintillation proximity assay, competition with 3H-cortisone; conditions: read-out: % reduction of cortisone binding at 250 μM
T1 sequence (P62483 36-361 W272A): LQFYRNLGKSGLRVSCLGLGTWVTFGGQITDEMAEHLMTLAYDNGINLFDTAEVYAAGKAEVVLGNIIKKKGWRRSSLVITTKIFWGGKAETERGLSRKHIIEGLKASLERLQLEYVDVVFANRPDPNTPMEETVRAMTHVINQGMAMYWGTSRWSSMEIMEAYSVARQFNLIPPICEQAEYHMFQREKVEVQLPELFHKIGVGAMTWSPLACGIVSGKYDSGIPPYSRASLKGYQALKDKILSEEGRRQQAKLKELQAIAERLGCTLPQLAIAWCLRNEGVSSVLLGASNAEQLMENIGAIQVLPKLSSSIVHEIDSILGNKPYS

Kvβ1 [2] = target: T2, Kvβ1 (Rattus norvegicus, UniProt P63144, C7A); assay: inside-out patch clamp dose-response; type: cell-based
T2 sequence (P63144 whole entry C7A): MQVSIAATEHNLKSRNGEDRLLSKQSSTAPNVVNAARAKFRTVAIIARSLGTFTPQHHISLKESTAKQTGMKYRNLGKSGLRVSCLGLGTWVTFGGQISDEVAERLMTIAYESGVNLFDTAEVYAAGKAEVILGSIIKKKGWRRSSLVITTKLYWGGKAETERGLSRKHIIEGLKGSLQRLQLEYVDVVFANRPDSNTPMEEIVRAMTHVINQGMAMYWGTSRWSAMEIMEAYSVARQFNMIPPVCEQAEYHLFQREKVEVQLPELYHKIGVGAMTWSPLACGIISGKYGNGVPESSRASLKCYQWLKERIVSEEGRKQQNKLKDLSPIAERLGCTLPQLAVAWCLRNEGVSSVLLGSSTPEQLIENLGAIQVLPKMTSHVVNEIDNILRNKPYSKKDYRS
T2 sequence (P10499 whole entry partner): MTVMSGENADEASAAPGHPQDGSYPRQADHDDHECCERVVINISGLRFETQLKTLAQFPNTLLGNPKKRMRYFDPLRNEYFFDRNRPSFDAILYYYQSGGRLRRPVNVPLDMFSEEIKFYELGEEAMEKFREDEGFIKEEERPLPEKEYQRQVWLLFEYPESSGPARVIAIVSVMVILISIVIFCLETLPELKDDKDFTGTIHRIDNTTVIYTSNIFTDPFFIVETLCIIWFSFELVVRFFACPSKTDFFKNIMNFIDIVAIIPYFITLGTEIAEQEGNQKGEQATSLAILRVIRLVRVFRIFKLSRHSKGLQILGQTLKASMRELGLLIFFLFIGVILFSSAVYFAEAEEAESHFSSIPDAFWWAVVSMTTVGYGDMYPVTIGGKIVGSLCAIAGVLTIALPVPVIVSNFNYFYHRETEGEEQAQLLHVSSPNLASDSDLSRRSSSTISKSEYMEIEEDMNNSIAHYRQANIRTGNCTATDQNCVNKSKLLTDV

Kvβ1 [3] = target: T2, Kvβ1; assay: inside-out patch clamp dose-response; type: cell-based; remark: listed apart in the source
In short: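 Inside-out patches from Xenopus oocytes injected with mixed mRNAs of rat Kv1.1 and rat Kvβ1 (Cys7→Ala), or with a Kvβ1-Kv1.1 fused chimera. Currents elicited by stepping from −80 mV to +60 mV for 400 ms. Test compound was dissolved in DMSO, diluted into internal buffer (final 1% DMSO) and perfused at several concentrations. ΔIss = rise in steady-state current as a fraction of initial inactivating current. EC50 taken from the dose-response curve.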

Kvβ2 [4] = target: T1, Kvβ2; type: binding
Kvβ2 [5] = target: T1, Kvβ2; assay: scintillation proximity assay, competition with 3H-cortisone; conditions: read-out: % reduction of cortisone binding at 250 μM; remark: listed apart in the source

Compound	inhibition at 250 µM (Kvβ2 [1]) [%]	EC50 (Kvβ1 [2]) [µM]	EC50 (Kvβ1 [3]) [µM]	Ki (Kvβ2 [4]) [µM]	inhibition at 250 µM (Kvβ2 [5]) [%]
CC(=O)OCC(=O)[C@@]1(O)CC[C@H]2[C@@H]3CCC4=CC(=O)CC[C@]4(C)[C@H]3C(=O)C[C@@]21C [cortisone 21-acetate]	95 ± 0.2	9 ± 1.1			
C[C@]12CCC(=O)C=C1CC[C@@H]1[C@@H]2C(=O)C[C@@]2(C)[C@H]1CC[C@]2(O)C(=O)CO [cortisone]			46	30 ± 10	
CCC(=O)O[C@]1(C(=O)SCF)[C@H](C)C[C@H]2[C@@H]3C[C@H](F)C4=CC(=O)C=C[C@]4(C)[C@@]3(F)[C@@H](O)C[C@@]21C [fluticasone propionate]		0.037 ± 0.0011			98 ± 0.1
